Assay results published in ChEMBL document CHEMBL2157921, “Identification of novel 3,5-diarylpyrazoline derivatives containing salicylamide moiety as potential anti-melanoma agents” (Bioorg Med Chem Lett, 2012).

Legend:
[1] = Inhibition of mouse full length GST-tagged BRAF V600E mutant using MEK1 as substrate incubated for 1 hr prior to substrate addition measured after 25 min by gel electrophoresis
In short: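 Kinase activity was read out as BRAF V600E-mediated phosphorylation of MEK. Results are given as IC50 values.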

[2] = Antiproliferative activity against human WM266.4 cells expressing BRAF V600E mutant after 24 hrs by MTT assay; assay type: functional; conditions: WM 266-4, 24 h
[3] = molecular target: Receptor tyrosine-protein kinase erbB-2 (Homo sapiens, UniProt P04626); experiment: Inhibition of HER2
[4] = molecular target: Vascular endothelial growth factor receptor 2 (Homo sapiens, UniProt P35968); experiment: Inhibition of VEGFR2 using gastrin as substrate after 60 mins by immunofluorescence method
[5] = Inhibition of bovine FAK isolated from brain after 20 mins by turbidimetric analysis; set-up: species or system Bos taurus
[6] = molecular target: Epidermal growth factor receptor (Homo sapiens, UniProt P00533); experiment: Inhibition of EGFR
[7] = molecular target: Serine/threonine-protein kinase B-raf (Homo sapiens, UniProt P15056, V600E); experiment: Inhibition of BRAF V600E mutant in human WM266.4 cells assessed as inhibition of ERK1/2 phosphorylation by ELISA; assay type: cell-based
Aurora kinase A = molecular target: T1, Aurora kinase A (Homo sapiens, UniProt O14965); experiment: Inhibition of human recombinant Aurora A kinase using PLK as substrate incubated for 15 mins prior to substrate addition measured after 60 mins by immunofluorescence method
T1 sequence (O14965 whole entry): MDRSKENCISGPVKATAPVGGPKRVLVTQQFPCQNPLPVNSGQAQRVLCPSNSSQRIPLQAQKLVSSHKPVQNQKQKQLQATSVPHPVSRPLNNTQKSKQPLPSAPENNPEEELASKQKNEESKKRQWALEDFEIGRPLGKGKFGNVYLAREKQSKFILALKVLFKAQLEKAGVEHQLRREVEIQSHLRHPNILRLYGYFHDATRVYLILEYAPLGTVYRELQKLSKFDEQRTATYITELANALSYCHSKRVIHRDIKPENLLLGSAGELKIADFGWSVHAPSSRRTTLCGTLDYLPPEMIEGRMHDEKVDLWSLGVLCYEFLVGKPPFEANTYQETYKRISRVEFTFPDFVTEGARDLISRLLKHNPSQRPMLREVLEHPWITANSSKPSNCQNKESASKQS

[8] = Antiproliferative activity against human WM1361 cells expressing wild type BRAF after 24 hrs by MTT assay; assay type: functional, cell-based; conditions: WM1361, 24 h

Chain of Receptor tyrosine-protein kinase erbB-2 (P04626 whole entry): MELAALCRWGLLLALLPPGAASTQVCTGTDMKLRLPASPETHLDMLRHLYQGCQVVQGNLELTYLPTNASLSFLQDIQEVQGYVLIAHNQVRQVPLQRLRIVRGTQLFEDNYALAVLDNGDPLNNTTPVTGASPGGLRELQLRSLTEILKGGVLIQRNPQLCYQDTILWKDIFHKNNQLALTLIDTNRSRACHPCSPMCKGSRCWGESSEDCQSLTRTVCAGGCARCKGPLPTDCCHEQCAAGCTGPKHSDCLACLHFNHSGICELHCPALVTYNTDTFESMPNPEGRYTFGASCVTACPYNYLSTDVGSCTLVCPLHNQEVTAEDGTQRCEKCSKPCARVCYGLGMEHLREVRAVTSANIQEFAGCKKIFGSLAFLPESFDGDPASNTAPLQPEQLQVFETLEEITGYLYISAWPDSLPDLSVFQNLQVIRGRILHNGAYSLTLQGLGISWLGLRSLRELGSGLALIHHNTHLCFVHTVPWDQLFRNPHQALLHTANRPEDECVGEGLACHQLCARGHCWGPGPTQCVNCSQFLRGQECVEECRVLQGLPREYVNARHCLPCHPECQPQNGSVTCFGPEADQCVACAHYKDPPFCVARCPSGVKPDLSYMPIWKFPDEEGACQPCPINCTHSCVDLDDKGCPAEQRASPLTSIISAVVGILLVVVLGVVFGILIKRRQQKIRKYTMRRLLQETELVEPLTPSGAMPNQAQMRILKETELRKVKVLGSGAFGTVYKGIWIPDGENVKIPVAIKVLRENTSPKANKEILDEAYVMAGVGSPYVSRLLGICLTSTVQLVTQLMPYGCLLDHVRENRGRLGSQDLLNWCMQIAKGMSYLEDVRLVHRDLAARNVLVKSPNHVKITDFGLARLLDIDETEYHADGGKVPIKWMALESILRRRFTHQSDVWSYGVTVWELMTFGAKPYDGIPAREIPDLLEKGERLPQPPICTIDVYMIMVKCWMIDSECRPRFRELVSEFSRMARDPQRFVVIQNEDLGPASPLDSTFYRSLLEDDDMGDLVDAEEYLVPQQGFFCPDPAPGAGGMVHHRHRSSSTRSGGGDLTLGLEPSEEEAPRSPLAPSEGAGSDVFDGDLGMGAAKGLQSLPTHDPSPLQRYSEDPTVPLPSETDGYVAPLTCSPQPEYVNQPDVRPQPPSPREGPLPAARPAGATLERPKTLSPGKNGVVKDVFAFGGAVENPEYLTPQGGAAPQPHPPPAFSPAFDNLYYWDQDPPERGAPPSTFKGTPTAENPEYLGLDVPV
Chain of Epidermal growth factor receptor (P00533 whole entry): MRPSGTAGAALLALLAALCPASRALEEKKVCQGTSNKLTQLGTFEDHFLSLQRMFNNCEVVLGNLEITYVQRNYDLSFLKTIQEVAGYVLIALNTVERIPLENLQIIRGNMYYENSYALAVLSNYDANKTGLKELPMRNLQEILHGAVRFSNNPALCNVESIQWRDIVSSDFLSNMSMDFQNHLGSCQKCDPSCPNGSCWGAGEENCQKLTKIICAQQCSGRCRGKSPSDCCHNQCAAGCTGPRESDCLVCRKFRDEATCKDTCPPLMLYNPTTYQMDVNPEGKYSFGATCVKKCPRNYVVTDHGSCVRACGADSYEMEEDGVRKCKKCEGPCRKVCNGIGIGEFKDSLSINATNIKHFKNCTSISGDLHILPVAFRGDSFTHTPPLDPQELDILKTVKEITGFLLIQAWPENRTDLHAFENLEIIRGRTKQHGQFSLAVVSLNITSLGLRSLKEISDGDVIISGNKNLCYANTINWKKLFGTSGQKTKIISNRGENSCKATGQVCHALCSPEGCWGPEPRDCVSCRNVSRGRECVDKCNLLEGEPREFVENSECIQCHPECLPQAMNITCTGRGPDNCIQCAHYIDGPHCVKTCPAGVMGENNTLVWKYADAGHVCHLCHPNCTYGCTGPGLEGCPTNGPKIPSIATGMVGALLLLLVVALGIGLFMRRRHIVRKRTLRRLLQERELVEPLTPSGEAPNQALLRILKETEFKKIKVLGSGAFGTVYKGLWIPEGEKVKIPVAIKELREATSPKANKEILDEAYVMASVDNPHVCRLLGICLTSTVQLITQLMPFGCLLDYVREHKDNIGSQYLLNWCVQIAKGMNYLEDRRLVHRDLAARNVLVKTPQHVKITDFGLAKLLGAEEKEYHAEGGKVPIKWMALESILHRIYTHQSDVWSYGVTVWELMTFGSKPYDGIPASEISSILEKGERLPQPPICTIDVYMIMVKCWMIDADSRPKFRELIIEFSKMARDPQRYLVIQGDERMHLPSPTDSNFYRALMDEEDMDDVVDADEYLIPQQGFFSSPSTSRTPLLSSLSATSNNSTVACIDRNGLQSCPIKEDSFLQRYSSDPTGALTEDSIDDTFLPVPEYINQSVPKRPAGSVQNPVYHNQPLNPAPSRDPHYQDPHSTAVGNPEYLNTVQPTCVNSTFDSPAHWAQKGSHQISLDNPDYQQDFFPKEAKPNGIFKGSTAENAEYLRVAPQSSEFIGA
Chain of Vascular endothelial growth factor receptor 2 (P35968 whole entry): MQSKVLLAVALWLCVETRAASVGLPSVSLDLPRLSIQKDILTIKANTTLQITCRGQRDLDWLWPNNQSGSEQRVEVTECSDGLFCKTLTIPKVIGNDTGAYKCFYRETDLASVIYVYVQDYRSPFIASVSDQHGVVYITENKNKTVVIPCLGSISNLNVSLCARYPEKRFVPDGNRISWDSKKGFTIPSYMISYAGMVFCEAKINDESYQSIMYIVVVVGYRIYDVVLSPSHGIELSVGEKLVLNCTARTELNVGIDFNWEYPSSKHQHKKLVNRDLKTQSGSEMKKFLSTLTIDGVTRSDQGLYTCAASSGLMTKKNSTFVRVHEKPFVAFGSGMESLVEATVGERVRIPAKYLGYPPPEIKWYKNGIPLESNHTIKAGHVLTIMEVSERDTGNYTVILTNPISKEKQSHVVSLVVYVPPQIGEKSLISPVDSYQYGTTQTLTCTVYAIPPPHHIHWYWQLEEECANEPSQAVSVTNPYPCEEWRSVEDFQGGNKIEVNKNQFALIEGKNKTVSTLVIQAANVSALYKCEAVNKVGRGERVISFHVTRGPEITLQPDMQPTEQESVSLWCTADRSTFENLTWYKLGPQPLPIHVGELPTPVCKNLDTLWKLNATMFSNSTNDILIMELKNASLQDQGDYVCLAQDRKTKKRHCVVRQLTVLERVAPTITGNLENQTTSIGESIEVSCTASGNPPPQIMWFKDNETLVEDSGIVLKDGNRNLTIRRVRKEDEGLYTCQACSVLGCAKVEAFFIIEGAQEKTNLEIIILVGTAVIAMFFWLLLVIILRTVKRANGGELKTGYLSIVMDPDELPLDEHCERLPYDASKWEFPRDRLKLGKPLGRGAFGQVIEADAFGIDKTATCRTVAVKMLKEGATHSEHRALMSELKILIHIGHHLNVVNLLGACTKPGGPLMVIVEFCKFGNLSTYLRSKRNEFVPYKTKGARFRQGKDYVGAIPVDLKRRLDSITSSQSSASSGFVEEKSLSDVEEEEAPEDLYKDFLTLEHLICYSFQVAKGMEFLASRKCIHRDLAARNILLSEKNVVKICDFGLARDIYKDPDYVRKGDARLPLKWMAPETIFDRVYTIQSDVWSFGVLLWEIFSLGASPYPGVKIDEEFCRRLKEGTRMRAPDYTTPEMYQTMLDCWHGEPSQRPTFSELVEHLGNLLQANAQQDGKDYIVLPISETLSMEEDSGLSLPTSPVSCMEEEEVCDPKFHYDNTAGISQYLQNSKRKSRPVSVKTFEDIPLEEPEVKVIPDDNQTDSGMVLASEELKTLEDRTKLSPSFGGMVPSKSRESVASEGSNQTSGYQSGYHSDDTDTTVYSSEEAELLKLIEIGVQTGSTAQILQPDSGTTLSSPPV
Chain of Serine/threonine-protein kinase B-raf (P15056 2-766 V600E limits assumed): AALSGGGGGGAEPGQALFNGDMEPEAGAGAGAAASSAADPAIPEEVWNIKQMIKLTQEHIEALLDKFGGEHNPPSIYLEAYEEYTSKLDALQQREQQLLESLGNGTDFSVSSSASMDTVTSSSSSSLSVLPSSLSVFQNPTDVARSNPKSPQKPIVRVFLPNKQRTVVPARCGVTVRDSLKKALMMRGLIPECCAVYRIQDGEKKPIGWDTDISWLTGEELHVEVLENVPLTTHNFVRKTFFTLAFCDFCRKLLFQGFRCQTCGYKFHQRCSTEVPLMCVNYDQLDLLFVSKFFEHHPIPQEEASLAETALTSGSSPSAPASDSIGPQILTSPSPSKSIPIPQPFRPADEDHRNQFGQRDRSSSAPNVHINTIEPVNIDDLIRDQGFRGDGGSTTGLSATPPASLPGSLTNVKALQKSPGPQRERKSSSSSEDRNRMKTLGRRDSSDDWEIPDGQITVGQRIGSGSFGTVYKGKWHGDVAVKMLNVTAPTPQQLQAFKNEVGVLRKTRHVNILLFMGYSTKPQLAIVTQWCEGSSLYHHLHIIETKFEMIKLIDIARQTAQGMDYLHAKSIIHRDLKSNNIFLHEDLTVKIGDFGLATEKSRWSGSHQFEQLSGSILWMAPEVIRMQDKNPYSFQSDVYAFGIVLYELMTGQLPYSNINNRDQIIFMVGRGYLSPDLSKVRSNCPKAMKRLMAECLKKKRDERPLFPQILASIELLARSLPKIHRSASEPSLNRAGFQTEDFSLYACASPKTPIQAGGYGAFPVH

Structure (SMILES)	IC50 [1] [µM]	GI50 [2] [µM]	further results
COc1ccc(C2=NN(C(=O)c3ccc(Cl)cc3O)C(c3ccc(Br)cc3)C2)cc1 (centres undefined)	1.38	2.89	–
COc1ccc(C2=NN(C(=O)c3cc(OC)ccc3O)C(c3ccc(Br)cc3)C2)cc1 (centres undefined)	6.94	12.9	–
CNC(=O)c1cc(Oc2ccc(NC(=O)Nc3ccc(Cl)c(C(F)(F)F)c3)cc2)ccn1 [SORAFENIB]	0.06	8.1	–
COc1ccc(C2=NN(C(=O)c3cc(Cl)ccc3O)C(c3ccc(OC)cc3)C2)cc1 (centres undefined)	9.3	12.6	–
COc1ccc(C2=NN(C(=O)c3cc(Br)ccc3O)C(c3ccc(OCc4ccccc4)cc3)C2)cc1 (centres undefined)	7.22	12.9	–
COc1ccc(C2=NN(C(=O)c3cc(Br)ccc3O)C(c3ccc(Cl)cc3)C2)cc1 (centres undefined)	1.21	2.39	–
COc1ccc(C2=NN(C(=O)c3cc(Br)ccc3O)C(c3ccc(OC)cc3)C2)cc1 (centres undefined)	4.92	18.4	–
COc1ccc(C2=NN(C(=O)c3cc(I)ccc3O)C(c3ccc(Cl)cc3)C2)cc1 (centres undefined)	1.3	3.27	–
COc1ccc(C2=NN(C(=O)c3cc(Cl)ccc3O)C(c3ccc(OCc4ccccc4)cc3)C2)cc1 (centres undefined)	5.69	12.9	–
COc1ccc(C2=NN(C(=O)c3cc(Cl)ccc3O)C(c3ccc(Cl)cc3)C2)cc1 (centres undefined)	0.57	1.52	–
COc1ccc(C2=NN(C(=O)c3ccc(Cl)cc3O)C(c3ccc(Cl)cc3)C2)cc1 (centres undefined)	0.16	0.24	IC50 [3]: > 25 µM; IC50 [4]: > 25 µM; IC50 [5]: > 25 µM; IC50 [6]: 10.5 µM; IC50 [7]: 0.81 µM; IC50 (Aurora kinase A): > 25 µM; GI50 [8]: 12.1 µM
COc1ccc(C2=NN(C(=O)c3cc(Br)ccc3O)C(c3ccc(Br)cc3)C2)cc1 (centres undefined)	3.69	7.4	–
COc1ccc(C2=NN(C(=O)c3ccc(Cl)cc3O)C(c3ccc(OCc4ccccc4)cc3)C2)cc1 (centres undefined)	5.01	7.89	–
COc1ccc(C2=NN(C(=O)c3ccc(Cl)cc3O)C(c3ccc(OC)cc3)C2)cc1 (centres undefined)	7.04	13.3	–

The next lines start with results.

IC50 [1] [µM]	Structure (SMILES)	GI50 [2] [µM]	further results
10.3	COc1ccc(C2=NN(C(=O)c3cc(OC)ccc3O)C(c3ccc(OCc4ccccc4)cc3)C2)cc1 (centres undefined)	13.9	–
2.51	COc1ccc(C2=NN(C(=O)c3cc(Cl)ccc3O)C(c3ccc(Br)cc3)C2)cc1 (centres undefined)	3.48	–
13.3	COc1ccc(C2=NN(C(=O)c3cc(I)ccc3O)C(c3ccc(OC)cc3)C2)cc1 (centres undefined)	15.6	–
4.1	COc1ccc(C2=NN(C(=O)c3cc(I)ccc3O)C(c3ccc(Br)cc3)C2)cc1 (centres undefined)	7.35	–
8.38	COc1ccc(C2=NN(C(=O)c3cc(OC)ccc3O)C(c3ccc(OC)cc3)C2)cc1 (centres undefined)	> 20	–
3.72	COc1ccc(C2=NN(C(=O)c3cc(OC)ccc3O)C(c3ccc(Cl)cc3)C2)cc1 (centres undefined)	5.04	–
5.9	COc1ccc(C2=NN(C(=O)c3cc(I)ccc3O)C(c3ccc(OCc4ccccc4)cc3)C2)cc1 (centres undefined)	13	–
